Reference: publication PMC10350030 (bioRxiv, 2023)
“Also recorded” adds a separate entry of the source. Values belong to the compound of their own block, whether it stands above or below them.

Legend:
FAM-Aβ42 = FAM-Aβ42 (Homo sapiens, UniProt P05067); assay type: biochemical; settings: for enhancement of CP-induced degradation of FAM-Aβ42 by anti-oxidants: compared with CP only group
mature iPS neurons = experiment: Toxicity study with iPS neuronal cells; assay type: cell-based; settings: 24 hours, Tuj-1 staining; for neuritic continuity of neurons treated with Aβ oligomers: Aβ Oligomer (20 μM)
Method in brief: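 Neurons came from iPS cells differentiated from blood stem cells and were used as mature cultures 12 days after seeding. They were treated with Aβ oligomers (20 µM), with or without test compound. Neuronal morphology and neurite continuity were assessed by immunocytochemistry for Tuj-1, a neuronal class III β-tubulin marker.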

[1] = Fluorescence spectra of FAM-Aβ42 during incubation in PBS; assay type: physicochemical; settings: PBS buffer, 0 to 60 minutes, peptide alone
[2] = system: hippocampal CA1 area from mouse brain slides; experiment: Extracellular fEPSP recording in hippocampal CA1 of brain slices; settings: 1 hour
Method in brief: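 In hippocampal slices, the Schaffer collateral pathway was stimulated once every 15 s with 0.1 ms current pulses. Field potentials were recorded extracellularly in the CA1 stratum radiatum. fEPSP was measured as the negative deflection of the voltage trace from baseline. Maximal amplitude was summarised for four groups: control, Aβ (1 µM), test compound (0.1 µM), and Aβ plus test compound.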

SH-SY5Y cells = experiment: ApopTag fluorescein in situ apoptosis detection assay with Aβ42 oligomers; assay type: cell-based; settings: Aβ oligomer (20 μM) and AO (2 μM), 24 hours, compared to the control group

FAM-Aβ42, sequence (P05067 672-713): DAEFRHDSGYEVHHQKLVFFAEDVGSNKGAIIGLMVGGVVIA

- effect of EDTA on Cu/Vc-induced degradation of FAM-Aβ42 (FAM-Aβ42; Cu(II)/EDTA/Vc (1:10:20), control experiment): inhibited the degradation
Compound: O=C(O)CN(CCN(CC(=O)O)CC(=O)O)CC(=O)O [EDTA]

- degradation enhancement by Vc when incubated with AO (FAM-Aβ42; AO/Vc versus AO): no significant degradation enhancement
Compound: O=C1O[C@H]([C@@H](O)CO)C(O)=C1O [Vc, Vitamin C]

Compound: COc1cc(/C=C/C(=O)CC(=O)/C=C/c2ccc(O)c(OC)c2)ccc1O [curcumin]
- enhancement of CP-induced degradation of FAM-Aβ42 by anti-oxidants (FAM-Aβ42): neither of these anti-oxidants could enhance the degradation

Compound: NCCc1ccc(O)c(O)c1 [dopamine]
- enhancement of CP-induced degradation of FAM-Aβ42 by anti-oxidants (FAM-Aβ42): neither of these anti-oxidants could enhance the degradation

Compound: NC[C@H](O)c1ccc(O)c(O)c1 [norepinephrine]
- enhancement of CP-induced degradation of FAM-Aβ42 by anti-oxidants (FAM-Aβ42): neither of these anti-oxidants could enhance the degradation

Compound: Oc1ccc(/C=C/c2cc(O)cc(O)c2)cc1 [resveratrol]
- enhancement of CP-induced degradation of FAM-Aβ42 by anti-oxidants (FAM-Aβ42): neither of these anti-oxidants could enhance the degradation

Compound: Aβ oligomers: Aβ42 oligomers prepared from Aβ42 peptide in F12 media at 4°C for 24 hours [reference compound]
- neuritic continuity of neurons treated with Aβ oligomers (mature iPS neurons): apparent broken neuritic segments
- neuritic continuity of neurons treated with Aβ oligomers (mature iPS neurons; listed as Aβ Oligomer): loss of neuritic continuity

Compound: FAM-Aβ42: a fluorescent dye conjugated Aβ [reference compound]
- fluorescence intensity of FAM-Aβ42 during incubation (aggregation-induced fluorescence quenching) [1]: gradually decreasing

- AO-mediated cleavage of FAM-Aβ42 under N2 (FAM-Aβ42; N2 gas bubbled into the incubation buffer before incubation): considerably reduced
- cleavage of FAM-Aβ42 (FAM-Aβ42; after 4 hours of incubation with AO): more than 50%
Compound: ascorbate oxidase [AO]
- change of fEPSP magnitude by AO alone ([2]; AO alone (0.1 µM)): did not cause significant changes
- maximal fEPSP amplitude, Ab-AO group ([2]; slices incubated with 1 µM Ab and 0.1 µM AO, mean ± SE): 3.61± 0.49 mV
- level of cell apoptosis (SH-SY5Y cells): significantly reduced
- neuritic continuity of neurons treated with Aβ oligomers mixed with AO (mature iPS neurons; Aβ Oligomer (20 μM) and AO (2 μM)): no apparent broken segments; also recorded: normal length neurites

Compound: vitamin E
- enhancement of CP-induced degradation of FAM-Aβ42 by anti-oxidants (FAM-Aβ42): neither of these anti-oxidants could enhance the degradation
